Source: ChEMBL document CHEMBL1122760, “Synthesis and biological properties of some cyclic phosphotriesters derived from 2'-deoxy-5-fluorouridine” (1984)
≈ marks a conversion by molar mass, not a printed value.

Tests used:
L1210 [1] = test: Dose inhibiting L1210/0 murine leukemia cell proliferation by 50%; assay type: functional; details: Mus musculus, read-out: ID50 (the source's name)
Summary of the method: (§1)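 L1210 cells (5×10^4 per well) grown in Eagle's MEM with 10% inactivated fetal calf serum, 2 mM L-glutamine, 0.075% NaHCO3, then exposed to varying test compound concentrations for 48 h at 37 °C in humidified CO2 atmosphere; growth linear over this period. Cells counted by Coulter counter; ID50 = concentration reducing living cell number by 50%.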

L1210 [2] = test: Dose inhibiting L1210/0 murine leukemia cell proliferation by 50% in presence of 125 ug/mL of dUrd.; assay type: functional; details: Mus musculus, read-out: ID50 (the source's name)
L1210 [3] = test: Dose inhibiting L1210/Br-dUrd murine leukemia cell proliferation by 50%; assay type: functional; details: Mus musculus, read-out: ID50 (the source's name); summary of the method: as §1
[4] = Ki/Km values of L1210/0 dTMP synthase for the compound was determined.
[5] = Ratio of ID50 for L1210/0 cell growth and ID50 for L1210/BdUrd cell growth.; assay type: functional
[6] = Ratio of ID50 upon addition of dThd to the ID50 upon addition of dUrd against the L1210/0 cell proliferation.; assay type: functional
L1210 [7] = test: Dose inhibiting L1210/0 murine leukemia cell proliferation by 50% in presence of 5 ug/mL of dThd.; assay type: functional; details: Mus musculus, read-out: ID50 (the source's name)
L1210 [8] = test: Dose inhibiting L1210/0 murine leukemia cell proliferation by 50% in presence of 500 ug/mL of dCyd.; assay type: functional; details: Mus musculus, read-out: ID50 (the source's name)

For O=c1[nH]c(=O)n([C@H]2C[C@H](O)[C@@H](COP3(=O)OCC(O)CO3)O2)cc1F (stereo partly drawn), which IC50 (L1210 [1]) is on record?
The IC50 was 0.32 mg/L (≈ 0.837 µM).

What about the IC50 (L1210 [2]) of the same compound?
Its IC50 is 3.87 mg/L.

What about the IC50 (L1210 [3]) of the same compound?
The IC50 was 165 mg/L (≈ 432 µM).

What about the Ratio [4] of the same compound?
Its Ratio is > 60.

And the Ratio [5]?
The Ratio was 516.

And the Ratio [6]?
Its Ratio is >258.

And the IC50 (L1210 [7])?
The IC50 was > 1000 mg/L.

What about the IC50 (L1210 [8]) of the same compound?
Its IC50 is 2.04 mg/L.

Which results are given for O=c1[nH]c(=O)n([C@H]2C[C@H](O)[C@@H](COP3(=O)OCCCO3)O2)cc1F?
IC50 (L1210 [1]): 0.275 mg/L (≈ 0.751 µM); IC50 (L1210 [2]): 13.2 mg/L; IC50 (L1210 [3]): 197 mg/L (≈ 538 µM); Ratio [4]: > 110; Ratio [5]: 716; Ratio [6]: >7.58; IC50 (L1210 [7]): > 100 mg/L; IC50 (L1210 [8]): 1.38 mg/L

For O=c1[nH]c(=O)n([C@H]2C[C@H](O)[C@@H](COP3(=O)OCC(F)(F)CO3)O2)cc1F, which IC50 (L1210 [1]) is on record?
Its IC50 is 0.003 mg/L (≈ 0.00746 µM).

And the IC50 (L1210 [2])?
The IC50 was 0.048 mg/L.

What about the IC50 (L1210 [3]) of the same compound?
The IC50 was 2.42 mg/L (≈ 6.02 µM).

And the Ratio [4]?
The Ratio was > 110.

What about the Ratio [5] of the same compound?
The Ratio was 807.

And the Ratio [6]?
Its Ratio is 5637.

And the IC50 (L1210 [7])?
The IC50 was 270 mg/L.

What about the IC50 (L1210 [8]) of the same compound?
Its IC50 is 0.036 mg/L.

Which IC50 (L1210 [1]) does the source give for O=c1[nH]c(=O)n([C@H]2C[C@H](O)[C@@H](CO)O2)cc1F [FLOXURIDINE] here?
Its IC50 is 0.001 mg/L (≈ 0.00406 µM).

And the IC50 (L1210 [2])?
Its IC50 is 0.02 mg/L.

What about the IC50 (L1210 [3]) of the same compound?
The IC50 was 1.75 mg/L (≈ 7.11 µM).

What about the Ratio [4] of the same compound?
The Ratio was 66.5.

What about the Ratio [5] of the same compound?
The Ratio was 1750.

What about the Ratio [6] of the same compound?
Its Ratio is 1700.

And the IC50 (L1210 [7])?
Its IC50 is 34 mg/L.

What does the source list for O=c1[nH]c(=O)n([C@H]2C[C@H](O)[C@@H](COP(=O)(O)O)O2)cc1F [5-FLUORODEOXYURIDYLATE]?
IC50 (L1210 [1]): 0.002 mg/L (≈ 0.00613 µM); IC50 (L1210 [2]): 0.044 mg/L; IC50 (L1210 [3]): 2.43 mg/L (≈ 7.45 µM); Ratio [4]: 0.0099; Ratio [5]: 1215; Ratio [6]: >2273; IC50 (L1210 [7]): > 100 mg/L
